Legend:
[1] = test system: H9; assay: Concentration required to inhibit uninfected H9 cell growth by 50%; assay type: functional, cell-based; conditions: Homo sapiens
Outline: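 Mock-infected H9 cells handled in parallel under the same conditions as the infection assay, without virus. Viability read by XTT on day 6. IC50 is the concentration toxic to 50% of mock-infected cells. Averages of at least two experiments.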

[2] = test system: Human immunodeficiency virus 1; assay: Concentration required to inhibit HIV-1 replication in acutely infected H9 lymphocytes by 50%; assay type: functional, organism-based
Outline: (§1)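 H9 T-cells (3 × 10^5 cells/mL) in RPMI 1640 with 10% FCS at 37 °C, 5% CO2, infected with HIV-1 IIIB (125 TCID50). Medium replaced on days 1 and 4 post-infection. Supernatant p24 antigen capture read on day 6. EC50 is the concentration suppressing replication by 50%; TI = IC50/EC50. AZT run as positive control. Averages of at least two experiments.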

[3] = Therapeutic index (IC50/EC50) was determined; conditions: read-out: TI; outline: as §1
[4] = test system: Rattus norvegicus; assay: Volume distribution of compound in male Sprague-Dawley rats following an intravenous bolus dose at 10-20 mg/kg; assay type: ADME, organism-based; conditions: in vivo
Outline: (§2)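 Adult male Sprague–Dawley rats (approx. 250 g) dosed iv at 10-20 mg/kg and orally as a suspension at 25 mg/kg. Nine 0.4 mL blood samples taken over 8 h. Plasma levels measured by reversed-phase HPLC with UV (320 nm) and fluorescence (ex 320/em 380 nm) detection. Detection limit approx. 50 ng/mL (UV) and 10 ng/mL (fluorescence) from 0.10 mL plasma. Parameters from noncompartmental analysis; half-life from the terminal log-linear phase; N=3–4 rats.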

[5] = test system: Rattus norvegicus; assay: Vss in male Sprague-Dawley rats following an intravenous bolus dose at 10-20 mg/kg; assay type: ADME, organism-based; conditions: in vivo; outline: as §2
[6] = test system: Rattus norvegicus; assay: Clearance in male Sprague-Dawley rats following an intravenous bolus dose at 10-20 mg/kg; assay type: ADME, organism-based; conditions: in vivo
[7] = test system: Rattus norvegicus; assay: Half-life in male Sprague-Dawley rats following an intravenous bolus dose at 10-20 mg/kg; assay type: ADME, organism-based; conditions: in vivo; outline: as §2
[8] = test system: Rattus norvegicus; assay: Bioavailability in rat (Sprague-Dawley) (male) (dose 10-20 mg/kg); assay type: ADME, organism-based; conditions: in vivo; outline: as §2
[9] = Bioavailability in male Sprague-Dawley rats following an intravenous bolus dose at 10-20 mg/kg; assay type: ADME, organism-based; conditions: rat, in vivo; outline: as §2

Structure (SMILES)	EC50 [2] [nM]	Vd [4] [L/kg]	Vss [5] [L/kg]	T1/2 [7] [h]	F [8]	IC50 [1] [nM]	selectivity ratio [3]	CL [6] [L/h/kg]	bioavailability [9] [%]
Cc1c(CBr)c(=O)oc2c3c(ccc12)OC(C)(C)[C@H](OC(=O)C12CCC(C)(C(=O)O1)C2(C)C)[C@@H]3OC(=O)C12CCC(C)(C(=O)O1)C2(C)C (stereo partly specified)	0.11	–	–	–	–	> 20900	> 190000	–	–
CC1(C)Oc2ccc3cc(CO)c(=O)oc3c2[C@@H](OC(=O)C23CCC(C)(C(=O)O2)C3(C)C)[C@H]1OC(=O)C12CCC(C)(C(=O)O1)C2(C)C (stereo partly specified)	29	–	–	–	–	23000	806	–	–
CC1(C)Oc2ccc3cc(CBr)c(=O)oc3c2[C@@H](OC(=O)C23CCC(C)(C(=O)O2)C3(C)C)[C@H]1OC(=O)C12CCC(C)(C(=O)O1)C2(C)C (stereo partly specified)	59	–	–	–	–	> 11100	> 186	–	–
CC(=O)OCc1c(C)c2ccc3c(c2oc1=O)[C@@H](OC(=O)C12CCC(C)(C(=O)O1)C2(C)C)[C@@H](OC(=O)C12CCC(C)(C(=O)O1)C2(C)C)C(C)(C)O3 (stereo partly specified)	26	–	–	–	–	14800	567	–	–
CC(=O)OCc1cc2c(C)cc(=O)oc2c2c1OC(C)(C)[C@H](OC(=O)C13CCC(C)(C(=O)O1)C3(C)C)[C@@H]2OC(=O)C12CCC(C)(C(=O)O1)C2(C)C (stereo partly specified)	544	–	–	–	–	> 14100	> 26	–	–
Cc1cc(=O)oc2c3c(c(CO)cc12)OC(C)(C)[C@H](OC(=O)C12CCC(C)(C(=O)O1)C2(C)C)[C@@H]3OC(=O)C12CCC(C)(C(=O)O1)C2(C)C (stereo partly specified)	111	5.9	3.89	0.867	Not detected	> 15000	> 135	284	–
Cc1c(CO)c(=O)oc2c3c(ccc12)OC(C)(C)[C@H](OC(=O)C12CCC(C)(C(=O)O1)C2(C)C)[C@@H]3OC(=O)C12CCC(C)(C(=O)O1)C2(C)C (stereo partly specified)	4	22.9	18.5	3.12	–	24900	5800	284	15
Cc1cn([C@H]2C[C@H](N=[N+]=[N-])[C@@H](CO)O2)c(=O)[nH]c1=O [ZIDOVUDINE]	187	–	–	–	–	–	–	–	–

More lines, main results first:

EC50 [2] [nM]	Vd [4] [L/kg]	Vss [5] [L/kg]	T1/2 [7] [h]	F [8]	Structure (SMILES)	IC50 [1] [nM]	selectivity ratio [3]	CL [6] [L/h/kg]	bioavailability [9] [%]
148	–	–	–	–	Cc1cc(=O)oc2c3c(c(CN)cc12)OC(C)(C)[C@H](OC(=O)C12CCC(C)(C(=O)O1)C2(C)C)[C@@H]3OC(=O)C12CCC(C)(C(=O)O1)C2(C)C (stereo partly specified)	> 15000	> 102	–	–
49	–	–	–	–	CC1(C)Oc2ccc3ccc(=O)oc3c2[C@@H](OC(=O)C23CCC(C)(C(=O)O2)C3(C)C)[C@H]1OC(=O)C12CCC(C)(C(=O)O1)C2(C)C (stereo partly specified)	> 16100	> 328	–	–
3670	–	–	–	–	CCN(CC)Cc1cc2ccc3c(c2oc1=O)[C@@H](OC(=O)C12CCC(C)(C(=O)O1)C2(C)C)[C@@H](OC(=O)C12CCC(C)(C(=O)O1)C2(C)C)C(C)(C)O3 (stereo partly specified)	> 14100	> 4	–	–
156	–	–	–	–	Cc1cc(=O)oc2c3c(c(CBr)cc12)OC(C)(C)[C@H](OC(=O)C12CCC(C)(C(=O)O1)C2(C)C)[C@@H]3OC(=O)C12CCC(C)(C(=O)O1)C2(C)C (stereo partly specified)	> 13700	> 88	–	–
677	–	–	–	–	CC1(C)Oc2ccc3cc(CN)c(=O)oc3c2[C@@H](OC(=O)C23CCC(C)(C(=O)O2)C3(C)C)[C@H]1OC(=O)C12CCC(C)(C(=O)O1)C2(C)C (stereo partly specified)	> 15400	> 23	–	–
17	–	–	–	–	CC(=O)OCc1cc2ccc3c(c2oc1=O)[C@@H](OC(=O)C12CCC(C)(C(=O)O1)C2(C)C)[C@@H](OC(=O)C12CCC(C)(C(=O)O1)C2(C)C)C(C)(C)O3 (stereo partly specified)	11600	676	–	–
1.5	12	10.1	2.42	Not detected	Cc1cc(=O)oc2c3c(ccc12)OC(C)(C)[C@H](OC(=O)C12CCC(C)(C(=O)O1)C2(C)C)[C@@H]3OC(=O)C12CCC(C)(C(=O)O1)C2(C)C (stereo partly specified)	23600	–	–	–

From ChEMBL document CHEMBL1148402, “Anti-AIDS agents. 52. Synthesis and anti-HIV activity of hydroxymethyl (3'R,4'R)-3',4'-di-O-(S)-camphanoyl-(+)-cis-khellactone derivatives” (J Med Chem, 2004)
